Measured values from PMC3116947 (Journal of Molecular Recognition, 2010).
Ends that are not written are not given here.

How the values were obtained:
[1] = target: cSH3 domain of Grb2 (Homo sapiens, UniProt P62993); experiment: ITC binding of Gab1-derived peptides to wildtype cSH3 domain of Grb2; conditions: binding affinity (Kd), 50 mM Tris, pH 8.0, 25 °C (Figure 3a)
[2] = target: E174A mutant of cSH3 domain (cSH3_E174A) of Grb2 (Homo sapiens, UniProt P62993, E174A); experiment: ITC binding of G1 and G2 peptides to cSH3_E174A
Sequence of E174A mutant of cSH3 domain (cSH3_E174A) of Grb2 (P62993 156-215 E174A limits assumed): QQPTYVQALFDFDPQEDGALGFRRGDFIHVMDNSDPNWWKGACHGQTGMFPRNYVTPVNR
Summary of the method: (§1)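 Human Grb2 cSH3 domain (wildtype or point mutant) expressed in E. coli Rosetta2(DE3), purified by Ni-NTA and size-exclusion chromatography. 12-mer human Gab1 peptides, concentration measured gravimetrically. ITC at 25 °C in 50 mM Tris pH 8.0, 200 mM NaCl, 1 mM EDTA, 5 mM β-mercaptoethanol: 25 injections of 2–8 mM peptide into 50–200 µM cSH3. Kd from one-site non-linear least-squares fit; 3–4 independent runs, SD.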

[3] = target: D190A mutant of cSH3 domain (cSH3_D190A) of Grb2 (Homo sapiens, UniProt P62993, D190A); experiment: ITC binding of G1 and G2 peptides to cSH3_D190A; conditions: SD
Sequence of D190A mutant of cSH3 domain (cSH3_D190A) of Grb2 (P62993 156-215 D190A limits assumed): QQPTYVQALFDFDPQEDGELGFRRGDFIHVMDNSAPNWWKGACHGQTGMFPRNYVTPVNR
Summary of the method: as §1

[4] = target: E171A mutant of cSH3 domain (cSH3_E171A) of Grb2 (Homo sapiens, UniProt P62993, E171A); experiment: ITC binding of G1 and G2 peptides to cSH3_E171A; conditions: SD
Sequence of E171A mutant of cSH3 domain (cSH3_E171A) of Grb2 (P62993 156-215 E171A limits assumed): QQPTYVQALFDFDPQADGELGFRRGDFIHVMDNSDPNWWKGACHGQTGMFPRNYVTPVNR
Summary of the method: as §1

[5] = target: D187A mutant of cSH3 domain (cSH3_D187A) of Grb2 (Homo sapiens, UniProt P62993, D187A); experiment: ITC binding of G1 and G2 peptides to cSH3_D187A; conditions: SD
Sequence of D187A mutant of cSH3 domain (cSH3_D187A) of Grb2 (P62993 156-215 D187A limits assumed): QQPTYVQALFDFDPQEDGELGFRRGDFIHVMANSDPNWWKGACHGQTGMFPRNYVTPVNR
Summary of the method: as §1

Sequence of cSH3 domain of Grb2 (P62993 156-215 limits assumed): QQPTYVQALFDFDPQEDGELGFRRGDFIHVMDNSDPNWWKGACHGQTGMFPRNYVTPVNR

| Kd ([1]; in the absence of NaCl) [µM] | Kd ([1]; in the presence of 500 mM NaCl) [µM] | Kd [2] [µM] | Kd [3] [µM] | Kd [4] [µM] | Kd [5] [µM] | Sequence |
| --- | --- | --- | --- | --- | --- | --- |
| ~50 | ~200 | > 1000 | 177 ± 17 | 444 ± 55 | 171 ± 8 | DIPPPRPPKPHP [Peptide G1] |
|  |  | > 1000 | 77 ± 6 | 158 ± 1 | 182 ± 3 | PPPVDRNLKPDR [Peptide G2] |
